Source: ChEMBL document CHEMBL1921719, “Synthesis and activity study of phosphonamidate dipeptides as potential inhibitors of VanX” (Bioorg Med Chem Lett, 2011)
≈ marks a conversion by molar mass, not a printed value.

Target: not listed separately
Experiment: Partial competitive inhibition of VanX
Settings: not given
With `C[C@H](N)P(=O)(O)N[C@H](C)C(=O)O` the Ki was 36 µM.

Tested on: not listed separately
Experiment: Inhibition of VanX using D-Ala-D-Ala as substrate preincubated for 30 mins before substrate addition measured after 150 secs by UV-Vis spectrometry
Settings: not given
Outline: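 The enzyme was recombinant VanX, expressed as an MBP fusion in E. coli BL21(DE3) at 30 °C with 1 mM IPTG induction for 75 min. It was purified on amylose resin, eluted with 20 mM Tris pH 7.6, 10 mM maltose and 200 mM NaCl. Thrombin then cleaved off the MBP, followed by a Q-Sepharose step. IC₅₀ was determined by a previously reported method.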
In the case of `C[C@H](N)P(=O)(O)N[C@H](Cc1ccccc1)C(=O)O`, the IC50 is reported as 4130 µM. `C[C@H](N)P(=O)(O)N[C@H](C)C(=O)O` showed an IC50 of 700 µM. Molecule `CC(C)[C@@H](NP(=O)(O)[C@H](C)N)C(=O)O` has an IC50 of 1120 µM. Molecule `C[C@H](N)P(=O)(O)NCC(=O)O` has an IC50 of 390 µM. `CC(C)C[C@@H](NP(=O)(O)[C@H](C)N)C(=O)O` showed an IC50 of 2820 µM.

Tested on: Staphylococcus aureus
Experiment: Antibacterial activity against Staphylococcus aureus ATCC 25923 after 24 hrs by macrodilution broth method
Type: functional
Settings: ATCC 25923, 24 h
Outline: (§1)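 CLSI tube macrodilution broth method, with MIC as the read-out. Test strains were S. aureus ATCC 25923 and two clinical MRSA isolates. Cultures of about 10⁸ CFU/ml in Mueller–Hinton medium and phosphonamidate (2 mM stock in ddH₂O) were added in sequence to a vancomycin dilution series from 128 down to 0.125. Tubes were incubated for 24 h at 37 °C.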
`C[C@H](N)P(=O)(O)N[C@H](Cc1ccccc1)C(=O)O` gave an MIC of 2 µg/mL (≈ 7.35 µM). `C[C@H](N)P(=O)(O)N[C@H](C)C(=O)O` gave an MIC of 2 µg/mL (≈ 10.2 µM). `CC(C)[C@@H](NP(=O)(O)[C@H](C)N)C(=O)O` gave an MIC of 2 µg/mL (≈ 8.92 µM). Work on `C[C@H](N)P(=O)(O)NCC(=O)O` yielded an MIC of 0.25 µg/mL (≈ 1.37 µM). `CC(C)C[C@@H](NP(=O)(O)[C@H](C)N)C(=O)O` showed an MIC of 2 µg/mL (≈ 8.4 µM).

Tested on: Staphylococcus aureus
Experiment: Antibacterial activity against methicillin-resistant Staphylococcus aureus isolate 1 after 24 hrs by macrodilution broth method
Type: functional
Settings: isolate 1, 24 h
Outline: as §1
For `C[C@H](N)P(=O)(O)N[C@H](Cc1ccccc1)C(=O)O`, the MIC was 1 µg/mL (≈ 3.67 µM). With `C[C@H](N)P(=O)(O)N[C@H](C)C(=O)O` the MIC was 1 µg/mL (≈ 5.1 µM). `CC(C)[C@@H](NP(=O)(O)[C@H](C)N)C(=O)O` gave an MIC of 1 µg/mL (≈ 4.46 µM). `C[C@H](N)P(=O)(O)NCC(=O)O` gave an MIC of 1 µg/mL (≈ 5.49 µM). `CC(C)C[C@@H](NP(=O)(O)[C@H](C)N)C(=O)O` gave an MIC of 1 µg/mL (≈ 4.2 µM).

Tested on: Staphylococcus aureus
Experiment: Antibacterial activity against methicillin-resistant Staphylococcus isolate 2 after 24 hrs by macrodilution broth method
Type: functional
Settings: isolate 2, 24 h
Outline: as §1
In the case of `C[C@H](N)P(=O)(O)N[C@H](Cc1ccccc1)C(=O)O`, the MIC is reported as 2 µg/mL (≈ 7.35 µM). With `C[C@H](N)P(=O)(O)N[C@H](C)C(=O)O` the MIC was 2 µg/mL (≈ 10.2 µM). Work on `CC(C)[C@@H](NP(=O)(O)[C@H](C)N)C(=O)O` yielded an MIC of 2 µg/mL (≈ 8.92 µM). Work on `C[C@H](N)P(=O)(O)NCC(=O)O` yielded an MIC of 1 µg/mL (≈ 5.49 µM). `CC(C)C[C@@H](NP(=O)(O)[C@H](C)N)C(=O)O` gave an MIC of 2 µg/mL (≈ 8.4 µM).

Tested on: Staphylococcus aureus
Experiment: Antibacterial activity against Staphylococcus aureus ATCC 25923 after 24 hrs by macrodilution broth method relative to untreated control
Type: functional
Settings: not given
With `C[C@H](N)P(=O)(O)NCC(=O)O` the “fold change (FC)” value was 8.
